Screening results from PubChem.
Rows were chosen to be rich in hits. Some 2.2% of all compounds tested hit in one or more screens of this group.
CSN deneddyl inh = blocks human CSN-mediated cullin deneddylation; Purified CSN, SCF-Nedd8-OG deneddylation, fluorescence polarization; inhibition, % at 12.5 µM; 0.38% of 360,000 active; AID 651999;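 active = pattern-corrected inhibition above about 35%, with an unprinted fluorescence ratio check between 0.5 and 1.5, limit read from the data, passing the limit was not always enough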;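 note: 0% = enzyme with substrate and 100% = substrate without enzyme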
Target sequence (Q92905 whole entry, looked up, one chain of several): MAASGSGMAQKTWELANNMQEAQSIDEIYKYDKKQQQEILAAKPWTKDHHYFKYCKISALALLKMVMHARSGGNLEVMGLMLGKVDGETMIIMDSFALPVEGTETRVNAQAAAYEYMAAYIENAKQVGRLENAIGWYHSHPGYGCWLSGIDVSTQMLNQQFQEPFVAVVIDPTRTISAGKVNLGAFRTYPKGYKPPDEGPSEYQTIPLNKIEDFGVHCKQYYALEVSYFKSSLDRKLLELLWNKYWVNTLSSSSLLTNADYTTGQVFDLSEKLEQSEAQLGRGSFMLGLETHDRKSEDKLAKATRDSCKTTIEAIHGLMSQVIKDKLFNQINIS
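Detection – fluorescence polarization · System – HEK293T-derived human Csn5 enzyme · Controls – substrate-only high control, full reaction low control · Timing – 90 min, room temperature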
Exocytosis inh = lytic granule exocytosis inhibition | 0.66% of 360,000 active | TALL-104 LAMP-1 surface exposure, flow cytometry; cells stimulated with thapsigargin and PMA | AID 651702 | inhibition, % at 10 µM;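 active = inhibition above about 55%, limit read from the data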
Myeloid diff MLP = compounds promoting myeloid differentiation | ER-HoxA9 myeloid progenitors, lysozyme-GFP differentiation, flow cytometry | calls only at 10 µM | 1% of 360,000 active | AID 624256;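 active = normalized GFP-positive differentiation at or above the plate's own cutoff, the solvent-only control mean plus 3 SD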;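 note: cells exposed to compound for four days before flow analysis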
HNF4A DNA FP = change in binding of human HNF4 alpha to DNA. HNF4a-FITC DNA binding, fluorescence polarization, 1 h. activity change, % at 10 µM. 0.3% of 360,000 active; in the data active = activity change above about 30%, passing the limit was not always enough
Myeloid diff CP1 = myeloid differentiation induction | shares compounds with Myeloid diff MLP | ER-HoxA9 myeloid progenitors, GFP/Mac1 double-positive flow | AID 651706 | 2% of 2,300 active | calls only;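 active = share of green or green-and-red cells above 9 and 9% in run 1 or 4 and 3% in run 2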
GFP autofluor = compound fluorescence in myeloid differentiation counter-screen. shares compounds with Myeloid diff MLP. ER-HoxA9 myeloid progenitors, no estrogen, GFP autofluorescence flow cytometry; vehicle wells 0%, positive control 100%. fluorescence response, % (concentration not given with the values). 7.4% of 2,300 active;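 active = over 5% cells positive for green fluorescent reporter, or over 2% positive for both it and APC stain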;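 note: range taken on the double positive population between DMSO and positive control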
Active calls of the source: *; i = inactive; . = not tested or not shown; + = active, no number.

SMILES | CSN deneddyl inh | Exocytosis inh | Myeloid diff MLP | HNF4A DNA FP | Myeloid diff CP1 | GFP autofluor
CC[C@@]1(C(=O)OC)N[C@H](CN(C)S(=O)(=O)c2ccc(-c3ccccc3)cc2)[C@@H]2C(=O)N(C)C(=O)[C@@H]21 | 4 | -4 | i | 0 | i | 0
CC(=O)Nc1ccc(N(C(=O)c2ccccn2)C(C(=O)NC2CCCCC2)c2ccc(F)cc2)cc1 (centres undefined) | -2 | -4 | i | 0 | . | .
O=C(O)c1cc(NC(=O)c2ccc(Cl)c([N+](=O)[O-])c2)cc(C(=O)O)c1 | 2 | -3 | i | -2 | . | .
CCC(C)(C)C1CCC2(CC1)NC(=O)N(CC(=O)N(C)Cc1ccc(OC(F)F)cc1)C2=O (centres undefined) | 4 | 0 | i | -2 | . | .
O=C(NCc1ccco1)c1ccc2c(=O)n(-c3ccccc3)c(=O)n(Cc3cccc(F)c3)c2c1 | -4 | 4 | + | -2 | i | 0
CCC(=S)/C=C1\Sc2ccccc2N1CCCS(=O)(=O)O | 5 | 0 | i | 0 | i | 4
Cc1cc(NC(=O)/C=C/c2ccccc2Cl)no1 | -1 | 3 | i | 0 | i | 1
COc1ccc(OC)c(-c2csc(NC(=O)Cc3cc(OC)c(OC)c(OC)c3)n2)c1 | 3 | 44 | i | 0 | . | .
O=C(CCN1C(=O)c2ccccc2S1(=O)=O)Nc1ccccc1 | 2 | -3 | i | 1 | . | .
Cc1ccc(Oc2ccc(Cl)cc2NC(=O)c2cnccn2)cc1 | -3 | 3 | + | -8 | i | 0
Cc1cccc(C(=O)N/N=C/c2ccc(OC3CSC3)cc2)c1 | -1 | 3 | i | 0 | i | 3
Oc1[nH]c2ccccc2c1/C=N/c1nccs1 | 15 | 2 | i | 18 | i | 2
O=C(COC(=O)COc1cccc2ccccc12)NCC(F)(F)F | -6 | -2 | i | 0 | i | 0
COc1ccccc1-c1sc2cc3c(cc2c1C#Cc1cncn1C)OCO3 | 4 | 21 | i | -5 | . | .
COc1cc(CNc2ccc3[nH]c(=O)[nH]c3c2)ccc1OCc1ccc(Cl)cc1 | 1 | -5 | i | -1 | i | 0
Nc1ccc2nn(-c3ccccc3)nc2c1 | 5 | 16 | i | 5 | i | 1
c1ccc(Cc2c(-c3ccccc3)nc3c4ccccc4ccn23)cc1 | -4 | -2 | + | 0 | i | 0
CCC(C)(C)NC(=O)C(c1ccc(C)o1)N(C(=O)c1csnn1)c1cccc(F)c1 (centres undefined) | 1 | -1 | i | -2 | i | 0
CC(C)C(NC(=O)CCNC(=O)c1ccccc1Cl)c1nc2ccccc2[nH]1 (centres undefined) | -7 | -1 | i | 1 | . | .
O=C(NCc1cccs1)c1ccc(CS(=O)(=O)c2ccc(Cl)cc2)o1 | 2 | 1 | + | -1 | i | 0
Cc1ccc(-n2c(SCC(=O)Nc3ccc(C(=O)O)cc3)nnc2-c2ccncc2)cc1 | -2 | 0 | i | 4 | . | .
COc1cccc(NC(=O)Nc2ccc(Cc3ccncc3)cc2)c1 | 0 | 0 | + | 1 | i | 1
O=S(=O)(c1cccc(-c2nnc(SCc3ccc(Cl)cc3)o2)c1)N1CCCCC1 | 0 | -4 | + | 2 | i | 19*
CCC1c2ccc(C)n2CCN1C(=O)Nc1cc(Cl)ccc1OC (centres undefined) | 0 | -5 | . | 4 | i | 1
COC(=O)c1c(NC(=O)CSc2nnnn2-c2ccccc2)sc2c1CCC(C(C)(C)C)C2 (centres undefined) | 3 | -3 | i | 3 | i | 0
CN=Cc1nc(-c2ccccc2)oc1O | -8 | -1 | i | 0 | . | .
O=C1c2ccccc2C2(c3cc(C(F)(F)F)cc(C(F)(F)F)c3)NCCN12 (centres undefined) | -2 | 15 | i | 2 | . | .
O=C(CC1C(=O)NCCN1C(=O)Nc1ccccc1)Nc1cccc(C(F)(F)F)c1 (centres undefined) | -2 | 5 | + | -3 | i | 1
CN(C)c1ncnc2c1ncn2C1OC(CO)C(O)C1O (centres undefined) | 0 | -2 | + | 0 | i | 0
O=C(O)C1C2CCC(O2)C1C(=O)Nc1ccc(Br)cc1F (centres undefined) | -2 | 0 | i | -6 | . | .
